System: HEK-293T
Experiment: Multiplex assay against HEK293T;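 on Population Tubulin-Different-Phenotype (%): share of the cells with healthy nuclei that show this phenotype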
Assay type: toxicity, cell-based
Details: human
Method in brief: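 Four dyes were applied at seeding to live cells: Hoechst33342, BioTracker Green Microtubule Cytoskeleton Dye, MitoTracker Red and Annexin V Alexa Fluor 680. Imaging after compound addition used a CQ1 microscope at 37°C and 5% CO2. CellPathfinder machine-learning gating then sorted cells into Hoechst high-intensity objects or normal cells, normal cells into healthy, pyknosed or fragmented nuclei, and pyknosed cells into mitotic or apoptotic, with tubulin, mitochondrial-mass and membrane-permeability phenotypes given as per cents of healthy-nucleus cells.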

[1] = 12 h, 1 µM, compound concentration 1 uM, replicate 1
[2] = 12 h, 1 µM, compound concentration 1 uM, replicate 2
[3] = 12 h, 10 µM, compound concentration 10 uM, replicate 1
[4] = 12 h, 10 µM, compound concentration 10 uM, replicate 2
[5] = 24 h, 1 µM, compound concentration 1 uM, replicate 1
[6] = 24 h, 1 µM, compound concentration 1 uM, replicate 2
[7] = 24 h, 10 µM, compound concentration 10 uM, replicate 1
[8] = 24 h, 10 µM, compound concentration 10 uM, replicate 2
[9] = 48 h, 1 µM, compound concentration 1 uM, replicate 1
[10] = 48 h, 1 µM, compound concentration 1 uM, replicate 2
[11] = 48 h, 10 µM, compound concentration 10 uM, replicate 1
[12] = 48 h, 10 µM, compound concentration 10 uM, replicate 2

## CC(C)(C)NC[C@H](O)COc1nsnc1N1CCOCC1 [TIMOLOL]
[1]
  Population Apoptotic (%): 47%
  Population Fragmented Nuclei (%): 10%
  Population Healthy Nuclei (%): 39%
  Population Hoechst High Intensity Objects (%): 14%
  Population Membrane Permeable-Phenotype (%): 4%
  Population Mitochondria Different-Phenotype (%): 77%
  Population Mitotic Cells (%): 52%
  Population Normal (%): 85%
  Population Pyknosed Nuclei (%): 50%
  Population Tubulin-Different-Phenotype (%): 36%
  Total Cell Count: 281
[2]
  Population Apoptotic (%): 12%
  Population Fragmented Nuclei (%): 5%
  Population Healthy Nuclei (%): 48%
  Population Hoechst High Intensity Objects (%): 3%
  Population Membrane Permeable-Phenotype (%): 8%
  Population Mitochondria Different-Phenotype (%): 19%
  Population Mitotic Cells (%): 87%
  Population Normal (%): 96%
  Population Pyknosed Nuclei (%): 45%
  Population Tubulin-Different-Phenotype (%): 22%
  Total Cell Count: 280
[3]
  Population Apoptotic (%): 55%
  Population Fragmented Nuclei (%): 9%
  Population Healthy Nuclei (%): 40%
  Population Hoechst High Intensity Objects (%): 13%
  Population Membrane Permeable-Phenotype (%): 2%
  Population Mitochondria Different-Phenotype (%): 87%
  Population Mitotic Cells (%): 44%
  Population Normal (%): 86%
  Population Pyknosed Nuclei (%): 49%
  Population Tubulin-Different-Phenotype (%): 53%
  Total Cell Count: 293
[4]
  Population Apoptotic (%): 8%
  Population Fragmented Nuclei (%): 3%
  Population Healthy Nuclei (%): 50%
  Population Hoechst High Intensity Objects (%): 3%
  Population Membrane Permeable-Phenotype (%): 4%
  Population Mitochondria Different-Phenotype (%): 23%
  Population Mitotic Cells (%): 91%
  Population Normal (%): 96%
  Population Pyknosed Nuclei (%): 46%
  Population Tubulin-Different-Phenotype (%): 17%
  Total Cell Count: 261
[5]
  Population Apoptotic (%): 49%
  Population Fragmented Nuclei (%): 8%
  Population Healthy Nuclei (%): 43%
  Population Hoechst High Intensity Objects (%): 12%
  Population Membrane Permeable-Phenotype (%): 1%
  Population Mitochondria Different-Phenotype (%): 58%
  Population Mitotic Cells (%): 50%
  Population Normal (%): 87%
  Population Pyknosed Nuclei (%): 47%
  Population Tubulin-Different-Phenotype (%): 41%
  Total Cell Count: 293
[6]
  Population Apoptotic (%): 8%
  Population Fragmented Nuclei (%): 7%
  Population Healthy Nuclei (%): 67%
  Population Hoechst High Intensity Objects (%): 1%
  Population Membrane Permeable-Phenotype (%): 11%
  Population Mitochondria Different-Phenotype (%): 12%
  Population Mitotic Cells (%): 91%
  Population Normal (%): 98%
  Population Pyknosed Nuclei (%): 24%
  Population Tubulin-Different-Phenotype (%): 30%
  Total Cell Count: 363
[7]
  Population Apoptotic (%): 44%
  Population Fragmented Nuclei (%): 6%
  Population Healthy Nuclei (%): 57%
  Population Hoechst High Intensity Objects (%): 12%
  Population Membrane Permeable-Phenotype (%): 2%
  Population Mitochondria Different-Phenotype (%): 70%
  Population Mitotic Cells (%): 55%
  Population Normal (%): 87%
  Population Pyknosed Nuclei (%): 35%
  Population Tubulin-Different-Phenotype (%): 40%
  Total Cell Count: 360
[8]
  Population Apoptotic (%): 8%
  Population Fragmented Nuclei (%): 3%
  Population Healthy Nuclei (%): 71%
  Population Hoechst High Intensity Objects (%): 3%
  Population Membrane Permeable-Phenotype (%): 4%
  Population Mitochondria Different-Phenotype (%): 17%
  Population Mitotic Cells (%): 91%
  Population Normal (%): 96%
  Population Pyknosed Nuclei (%): 24%
  Population Tubulin-Different-Phenotype (%): 18%
  Total Cell Count: 355
[9]
  Population Apoptotic (%): 52%
  Population Fragmented Nuclei (%): 18%
  Population Healthy Nuclei (%): 46%
  Population Hoechst High Intensity Objects (%): 10%
  Population Membrane Permeable-Phenotype (%): 6%
  Population Mitochondria Different-Phenotype (%): 23%
  Population Mitotic Cells (%): 47%
  Population Normal (%): 89%
  Population Pyknosed Nuclei (%): 34%
  Population Tubulin-Different-Phenotype (%): 33%
  Total Cell Count: 373
[10]
  Population Apoptotic (%): 16%
  Population Fragmented Nuclei (%): 5%
  Population Healthy Nuclei (%): 82%
  Population Hoechst High Intensity Objects (%): 2%
  Population Mitochondria Different-Phenotype (%): 3%
  Population Mitotic Cells (%): 83%
  Population Normal (%): 97%
  Population Pyknosed Nuclei (%): 12%
  Population Tubulin-Different-Phenotype (%): 25%
  Total Cell Count: 733
[11]
  Population Apoptotic (%): 42%
  Population Fragmented Nuclei (%): 12%
  Population Healthy Nuclei (%): 65%
  Population Hoechst High Intensity Objects (%): 5%
  Population Membrane Permeable-Phenotype (%): 0%
  Population Mitochondria Different-Phenotype (%): 23%
  Population Mitotic Cells (%): 57%
  Population Normal (%): 94%
  Population Pyknosed Nuclei (%): 22%
  Population Tubulin-Different-Phenotype (%): 20%
  Total Cell Count: 545
[12]
  Population Apoptotic (%): 6%
  Population Fragmented Nuclei (%): 7%
  Population Healthy Nuclei (%): 85%
  Population Hoechst High Intensity Objects (%): 2%
  Population Membrane Permeable-Phenotype (%): 2%
  Population Mitochondria Different-Phenotype (%): 4%
  Population Mitotic Cells (%): 93%
  Population Normal (%): 97%
  Population Pyknosed Nuclei (%): 7%
  Population Tubulin-Different-Phenotype (%): 17%
  Total Cell Count: 660

Reference: ChEMBL document CHEMBL4689842, “EUbOPEN Chemogenomics Library wave 1” (2021)
